Experimental data taken from PubChem BioAssay.
Activity calls are given as the source filed them.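 The calls were made as follows, unless noted: active = potentiation averaged over duplicate wells exceeding buffer-only control mean by more than 3 SD; inactive = the rest.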

System: not listed separately
Assay: thallium flux activation in parental CHO cells, counter-screen for KCNQ1 potentiator project (AID 493006;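 active = duplicate-averaged activation above buffer control mean plus 5 SD of those controls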;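 as to activation: fluorescence ratio of max minus min over baseline after K+ and Tl+ depolarization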)
Settings: parental CHO-K1 cells, FluxOR thallium flux, at 10 µM; hits give high values
How it was run: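 Assay system: parental CHO-K1 cells lacking KCNQ1, loaded with FluxOR thallium dye; timing: dye 90 min RT, compound 20 min RT; signal: kinetic thallium-flux fluorescence; repeats: duplicate wells per compound, percent values averaged; benchmarks: buffer and R-L3 controls; reagent: Potassium/thallium depolarization pulse; read-out: fluorescence change ratio scaled 0% buffer, 100% R-L3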

Structure (SMILES) | outcome | activation
Cc1cc(C(=O)N/N=C/C=C/c2ccc3c(c2)OCO3)n[nH]1 | inactive | 
Cc1ccc(/C=C/C(=O)c2ccccc(=O)c2O)c(C)c1 |  | 244% (active)
CCCCC(=O)N(c1ccc(OCC)cc1)C1C=CS(=O)(=O)C1 (stereo not drawn) | inactive | 
CC(c1ccccc1C(O)(c1ccccc1)c1ccccc1)N(C)C (stereo not drawn) | inactive | 
Cc1cccc(CC2CC(=O)N(c3ccc(C)cc3Br)C2=O)c1 (stereo not drawn) | inactive | 
Cc1ccccc1NC(=S)NNC(=O)c1csc2c1CCC(C)C2 (stereo not drawn) |  | 174% (active)
CN(CCCNC(=O)CSc1cc(=O)n(C)c2ccc(Cl)cc12)Cc1ccccc1 | inactive | 
CCCn1nnnc1SCC(=O)c1ccc2c(c1)OCCO2 | inactive | 
CCc1nc2sc3c(=O)[nH]cnc3c2c2c1CSC(C)(C)C2 | inactive | 
CCOC(=O)c1c(NC(=S)NC(=O)c2ccco2)sc2c1CCCC2 | inactive | 
O=C(NN=C1CCCC1)c1n[nH]c2c1CCC2 |  | 196% (active)
O=C1c2ccccc2C2(c3cc(C(F)(F)F)cc(C(F)(F)F)c3)NCCN12 (stereo not drawn) | inactive | 
Oc1c(Br)cc(Br)cc1C=NCc1ccccc1 |  | 147% (active)
COc1cccc(OC)c1OCCOCCN1CCN(C)CC1 | inactive | 
C=CCCCN(Cc1ccccc1)S(=O)(=O)c1ccccc1Br | inactive | 
O=c1cc(-c2ccccc2)cc(-c2ccccc2)n1O |  | 254% (active)
OC(CON=C1c2ccccc2-c2ccccc21)CN1CCNCC1 (stereo not drawn) | inactive | 
CCN1c2ccccc2-c2nc3ccccc3n2C1c1cccnc1 (stereo not drawn) | inactive | 
Fc1ccc(SCCc2ccncc2)cc1 | inactive | 
CCCCCCCCCCCCN1[C@@H](CC(=O)O)c2cc(F)ccc2S1(=O)=O |  | 230% (active)

Structure (SMILES) | outcome | activation
O=C(COC(=O)c1cc(NS(=O)(=O)c2cccs2)ccc1O)Nc1cc(Cl)ccc1Cl | inactive | 
COc1ccc(OC)c(NC(=O)C(=O)NNC(=O)COc2ccc(Br)cc2C)c1 |  | 520% (active)
O=C(CCn1c(=O)sc2ccccc21)NCc1ccco1 | inactive | 
CC1(C)Cc2c(sc3[nH]c(=S)n(Cc4ccccc4)c(=O)c23)CO1 |  | 191% (active)
CC(C)(C)C1CCc2c(sc(NC(=O)C3CC=CCC3C(=O)O)c2C#N)C1 (stereo not drawn) |  | 178% (active)
O=C(COc1ccc(C(=S)N2CCC(Cc3ccccc3)CC2)cc1)N1CCOCC1 | inactive | 
CCN(CC(=O)Nc1ccc(OC)cc1)C(=O)CSCC(=O)Nc1ccc(C)cc1 | inactive | 
CC1CCc2sc3nc(N4CCN(CCO)CC4)n4ncnc4c3c2C1 (stereo not drawn) |  | 510% (active)
CCC1(c2ccccc2)NC(=S)N(c2ccc(C)cc2)N1 (stereo not drawn) |  | 392% (active)
Cc1nc(NC(=S)NC(=O)c2cccs2)ccc1Br |  | 148% (active)
CCN(c1ccccc1)S(=O)(=O)c1ccc(NC(=O)c2nc(S(C)(=O)=O)ncc2Cl)cc1 | inactive | 
CCOC(=O)c1ccc(-c2ccc(C3Nc4ccccc4C(=O)N3O)o2)cc1 (stereo not drawn) | inactive | 
Cc1cccc(NC(=O)CSc2ccc3nnc(-c4cccnc4)n3n2)c1 | inactive | 
Cc1cc(Br)ccc1OCC(=O)NNC(=O)C(=O)Nc1ccccc1 |  | 406% (active)
CSc1nc(Nc2ccc(Cl)cc2)c(C#N)c(=O)[nH]1 | inactive | 
CC(=O)Nc1ccc(S(=O)(=O)N2CCC(C(=O)O)CC2)cc1 | inactive | 
CCOc1ncccc1C(=O)OCc1ccc(C#N)cc1 |  | 286% (active)
COc1ccccc1C(=O)NNC(=O)C(=O)NCc1ccccc1 |  | 188% (active)
Cc1ccc(-c2cc(-c3n[nH]c(=S)o3)c3ccccc3n2)cc1 |  | 468% (active)

Molecular target: Potassium voltage-gated channel subfamily KQT member 1 (Homo sapiens) (UniProt P51787)
Sequence (P51787 whole entry, looked up): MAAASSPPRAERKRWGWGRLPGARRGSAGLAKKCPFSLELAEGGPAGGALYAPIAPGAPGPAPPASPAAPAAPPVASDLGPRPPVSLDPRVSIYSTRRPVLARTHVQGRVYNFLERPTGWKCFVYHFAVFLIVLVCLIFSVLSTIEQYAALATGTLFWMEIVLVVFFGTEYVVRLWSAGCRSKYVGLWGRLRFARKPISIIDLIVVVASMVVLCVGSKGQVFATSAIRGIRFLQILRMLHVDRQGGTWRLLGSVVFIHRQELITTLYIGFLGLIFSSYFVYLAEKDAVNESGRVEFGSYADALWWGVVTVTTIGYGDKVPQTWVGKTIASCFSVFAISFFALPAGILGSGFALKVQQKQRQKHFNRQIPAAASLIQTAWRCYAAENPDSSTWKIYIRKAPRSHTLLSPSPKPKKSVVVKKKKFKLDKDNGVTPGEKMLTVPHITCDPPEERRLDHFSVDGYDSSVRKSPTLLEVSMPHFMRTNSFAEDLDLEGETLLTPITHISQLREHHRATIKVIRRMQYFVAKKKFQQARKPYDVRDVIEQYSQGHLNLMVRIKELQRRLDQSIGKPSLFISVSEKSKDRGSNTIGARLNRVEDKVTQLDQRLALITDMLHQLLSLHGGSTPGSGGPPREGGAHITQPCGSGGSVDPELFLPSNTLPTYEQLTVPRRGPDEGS
Assay: KCNQ1 potassium channel potentiators, confirmation, FluxOR thallium flux, CHO cells, duplicates (AID 493007);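 as to outcome: cells depolarized by a potassium plus thallium sulfate stimulus after compound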
Settings: KCNQ1 cell line, FluxOR thallium flux fluorescence, at 10 µM; hits give high values, % of reference activator effect, buffer zero
How it was run: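 material = CHO cells stably expressing the KCNQ1 potassium channel | repeats = duplicate wells per compound | measure = percent activation between buffer and R-L3 responses | signal = FluxOR thallium-flux fluorescence, kinetic read | schedule = FluxOR dye loading 90 min, compound exposure 20 min, room temperature | control set = buffer and R-L3 controls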

Structure (SMILES) | outcome | potentiation
Cc1cc(C(=O)N/N=C/C=C/c2ccc3c(c2)OCO3)n[nH]1 | inactive | 
Cc1ccc(/C=C/C(=O)c2ccccc(=O)c2O)c(C)c1 |  | 118% (active)
CCCCC(=O)N(c1ccc(OCC)cc1)C1C=CS(=O)(=O)C1 (stereo not drawn) | inactive | 
CC(c1ccccc1C(O)(c1ccccc1)c1ccccc1)N(C)C (stereo not drawn) | inactive | 
Cc1cccc(CC2CC(=O)N(c3ccc(C)cc3Br)C2=O)c1 (stereo not drawn) | inactive | 
Cc1ccccc1NC(=S)NNC(=O)c1csc2c1CCC(C)C2 (stereo not drawn) |  | 30% (active)
CN(CCCNC(=O)CSc1cc(=O)n(C)c2ccc(Cl)cc12)Cc1ccccc1 | inactive | 
CCCn1nnnc1SCC(=O)c1ccc2c(c1)OCCO2 | inactive | 
CCc1nc2sc3c(=O)[nH]cnc3c2c2c1CSC(C)(C)C2 | inactive | 
CCOC(=O)c1c(NC(=S)NC(=O)c2ccco2)sc2c1CCCC2 | inactive | 
O=C(NN=C1CCCC1)c1n[nH]c2c1CCC2 |  | 35% (active)
O=C1c2ccccc2C2(c3cc(C(F)(F)F)cc(C(F)(F)F)c3)NCCN12 (stereo not drawn) | inactive | 
Oc1c(Br)cc(Br)cc1C=NCc1ccccc1 |  | 21.5% (active)
COc1cccc(OC)c1OCCOCCN1CCN(C)CC1 | inactive | 
C=CCCCN(Cc1ccccc1)S(=O)(=O)c1ccccc1Br | inactive | 
O=c1cc(-c2ccccc2)cc(-c2ccccc2)n1O |  | 87.5% (active)
OC(CON=C1c2ccccc2-c2ccccc21)CN1CCNCC1 (stereo not drawn) | inactive | 
CCN1c2ccccc2-c2nc3ccccc3n2C1c1cccnc1 (stereo not drawn) | inactive | 
Fc1ccc(SCCc2ccncc2)cc1 | inactive | 
CCCCCCCCCCCCN1[C@@H](CC(=O)O)c2cc(F)ccc2S1(=O)=O |  | 76% (active)

Structure (SMILES) | outcome | potentiation
O=C(COC(=O)c1cc(NS(=O)(=O)c2cccs2)ccc1O)Nc1cc(Cl)ccc1Cl | inactive | 
COc1ccc(OC)c(NC(=O)C(=O)NNC(=O)COc2ccc(Br)cc2C)c1 |  | 346% (active)
O=C(CCn1c(=O)sc2ccccc21)NCc1ccco1 | inactive | 
CC1(C)Cc2c(sc3[nH]c(=S)n(Cc4ccccc4)c(=O)c23)CO1 |  | 63% (active)
CC(C)(C)C1CCc2c(sc(NC(=O)C3CC=CCC3C(=O)O)c2C#N)C1 (stereo not drawn) |  | 53% (active)
O=C(COc1ccc(C(=S)N2CCC(Cc3ccccc3)CC2)cc1)N1CCOCC1 | inactive | 
CCN(CC(=O)Nc1ccc(OC)cc1)C(=O)CSCC(=O)Nc1ccc(C)cc1 | inactive | 
CC1CCc2sc3nc(N4CCN(CCO)CC4)n4ncnc4c3c2C1 (stereo not drawn) |  | 200% (active)
CCC1(c2ccccc2)NC(=S)N(c2ccc(C)cc2)N1 (stereo not drawn) |  | 198% (active)
Cc1nc(NC(=S)NC(=O)c2cccs2)ccc1Br |  | 23.5% (active)
CCN(c1ccccc1)S(=O)(=O)c1ccc(NC(=O)c2nc(S(C)(=O)=O)ncc2Cl)cc1 | inactive | 
CCOC(=O)c1ccc(-c2ccc(C3Nc4ccccc4C(=O)N3O)o2)cc1 (stereo not drawn) | inactive | 
Cc1cccc(NC(=O)CSc2ccc3nnc(-c4cccnc4)n3n2)c1 | inactive | 
Cc1cc(Br)ccc1OCC(=O)NNC(=O)C(=O)Nc1ccccc1 |  | 224% (active)
CSc1nc(Nc2ccc(Cl)cc2)c(C#N)c(=O)[nH]1 | inactive | 
CC(=O)Nc1ccc(S(=O)(=O)N2CCC(C(=O)O)CC2)cc1 | inactive | 
CCOc1ncccc1C(=O)OCc1ccc(C#N)cc1 |  | 114% (active)
COc1ccccc1C(=O)NNC(=O)C(=O)NCc1ccccc1 |  | 59.5% (active)
Cc1ccc(-c2cc(-c3n[nH]c(=S)o3)c3ccccc3n2)cc1 |  | 260% (active)
